The target in one series is T1, Adenosine receptor A1 (Homo sapiens, UniProt P30542).
T1 sequence (P30542 whole entry): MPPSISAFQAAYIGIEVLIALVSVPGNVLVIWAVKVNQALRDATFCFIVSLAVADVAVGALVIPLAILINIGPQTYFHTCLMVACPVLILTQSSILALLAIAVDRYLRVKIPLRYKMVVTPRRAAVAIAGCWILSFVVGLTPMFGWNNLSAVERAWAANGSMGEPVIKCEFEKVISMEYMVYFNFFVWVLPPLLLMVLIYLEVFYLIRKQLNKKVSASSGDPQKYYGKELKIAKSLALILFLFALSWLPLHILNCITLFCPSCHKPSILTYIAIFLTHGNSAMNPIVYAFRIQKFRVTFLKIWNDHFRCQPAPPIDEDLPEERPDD
The series can be described thus: Displacement of [3H]CCPA from human adenosine A1 receptor expressed in CHO cell membranes by radioligand competition assay. The essentials:
(§1)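 Membranes from stably transfected CHO cells were made by 1000 g, then 100 000g spins. hA1 used 1.0 nM [³H]CCPA in 50 mM Tris/HCl pH 7.4. hA3 used 1.0 nM [³H]HEMADO in 50 mM Tris/HCl, 10 mM MgCl2, 1 mM EDTA, pH 8.25. Ki from competition curves, each concentration tested three to five times in triplicate, mean ± S.E.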

The target in another series is T2, Adenosine receptor A2b (Homo sapiens, UniProt P29275).
T2 sequence (P29275 whole entry): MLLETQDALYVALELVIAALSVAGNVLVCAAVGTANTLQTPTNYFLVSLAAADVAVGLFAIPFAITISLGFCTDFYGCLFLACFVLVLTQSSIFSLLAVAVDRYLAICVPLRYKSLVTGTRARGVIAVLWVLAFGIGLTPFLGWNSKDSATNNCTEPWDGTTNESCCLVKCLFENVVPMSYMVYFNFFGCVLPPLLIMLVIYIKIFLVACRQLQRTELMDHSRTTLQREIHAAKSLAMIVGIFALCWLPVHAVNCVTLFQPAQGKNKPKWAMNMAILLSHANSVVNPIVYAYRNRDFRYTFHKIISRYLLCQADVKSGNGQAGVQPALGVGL
The series can be described thus: Antagonist activity at human adenosine A2B receptor expressed in CHO cells assessed as inhibition of NECA-stimulated adenylyl cyclase activity by Glo-sensor cAMP assay. It counts as functional, cell-based. The essentials:
(§2)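 CHO cells stably expressing hA2A or hA2B AR and transiently the GloSensor cAMP biosensor. Cells were equilibrated 2 h at rt in CO2-independent medium with 3% v/v GloSensor reagent and 10% FBS. Compounds at graded concentrations were tested against NECA-induced cAMP rise; luminescence as % of maximal RLU. IC50 from nonlinear regression. Three to five runs in triplicate, mean ± S.E.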

Series [1] concerns the target T3, Adenosine receptor A2a (Homo sapiens, UniProt P29274). Put plainly: Displacement of [3H]NECA from human adenosine A2A receptor expressed in CHO cell membranes by radioligand competition assay.
The target in the next series is T4, Adenosine receptor A3 (Homo sapiens, UniProt P0DMS8).
T4 sequence (P0DMS8 whole entry): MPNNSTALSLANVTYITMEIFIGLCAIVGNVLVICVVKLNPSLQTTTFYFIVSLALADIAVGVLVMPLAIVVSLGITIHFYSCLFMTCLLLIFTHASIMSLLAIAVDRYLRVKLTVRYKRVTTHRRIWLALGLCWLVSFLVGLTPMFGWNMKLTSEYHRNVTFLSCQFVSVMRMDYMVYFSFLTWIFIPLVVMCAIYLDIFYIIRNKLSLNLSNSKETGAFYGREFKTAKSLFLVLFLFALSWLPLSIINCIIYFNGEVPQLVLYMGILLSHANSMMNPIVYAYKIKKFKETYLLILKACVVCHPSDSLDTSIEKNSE
The series can be described thus: Displacement of [3H]HEMADO from human adenosine A3 receptor expressed in CHO cell membranes by radioligand competition assay. The essentials: as §1

In series [2] the target is T3, Adenosine receptor A2a. Put plainly: Antagonist activity at human adenosine A2A receptor expressed in CHO cells assessed as inhibition of NECA-stimulated adenylyl cyclase activity by Glo-sensor cAMP assay. It counts as functional, cell-based. The essentials:
as §2

Series [3] can be described thus: Half life in 50 mM Tris buffer. The class given is physicochemical. The essentials:
(§3)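 Compounds incubated at 37 °C in 50 mM Tris buffer pH 7.4 or in pooled healthy-volunteer human plasma (stored -80 °C). Concentration followed over time by LC-MS/MS; t1/2 taken from the decay rate of ln(concentration) versus time. Half-lives above 240 min cannot be resolved and are given as ≥240. Ketoprofen ethyl ester served as plasma-activity reference.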

Series [4] relates to Microglia. Put plainly: Neuroprotective activity against 30 uM Oxaliplatin-induced neurotoxicity in Sprague-Dawley rat microglia assessed as cell viability at 10 uM incubated fro 24 hrs by MTT assay (reference value: 19.1 +/- 0.8%). It counts as functional.
Series [5] is described as follows: Half life in human plasma. It counts as ADME, cell-free. The essentials: as §3
In series [6] the test system is Microglia. Put plainly: Neuroprotective activity against 10 uM Oxaliplatin-induced neurotoxicity in Sprague-Dawley rat microglia assessed as cell viability at 10 uM incubated fro 24 hrs by MTT assay (reference value: 33.2 +/- 1.3%). The class given is functional.
The target of series [7] is Adenosine receptor A2a (Rattus norvegicus, UniProt P30543). The series can be described thus: Displacement of [3H]NECA from rat adenosine A2A receptor expressed in CHO cell membranes by radioligand competition assay.
For a further series, the system named is Mus musculus. Put plainly: Analgesic activity in CD1 albino mouse model of oxaliplatin-induced neuropathy hypersensitivity assessed as increase pain threshold at 10 to 30 mg/kg, po dosed from day 14 post oxaliplatin challenge and measured after 15 to 45 mins post dose by cold plate test. It counts as functional, organism-based. The essentials:
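Male CD-1 mice (22–25 g) given oxaliplatin 2.4 mg kg⁻¹ i.p. in 5% glucose on days 1-2, 5-9 and 12-14; controls got vehicle. On day 14, compounds suspended in 1% carboxymethylcellulose were given once p.o. Cold plate held at 4 °C ± 1 °C; latency to first hind-paw licking/lifting recorded, 60 s cut-off. Mean ± SEM, two experimental sets; one-way ANOVA with Bonferroni.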

The source made the active and inactive calls. A value given as a limit tells only on which side of the number the result lay.

T3 sequence (P29274 whole entry): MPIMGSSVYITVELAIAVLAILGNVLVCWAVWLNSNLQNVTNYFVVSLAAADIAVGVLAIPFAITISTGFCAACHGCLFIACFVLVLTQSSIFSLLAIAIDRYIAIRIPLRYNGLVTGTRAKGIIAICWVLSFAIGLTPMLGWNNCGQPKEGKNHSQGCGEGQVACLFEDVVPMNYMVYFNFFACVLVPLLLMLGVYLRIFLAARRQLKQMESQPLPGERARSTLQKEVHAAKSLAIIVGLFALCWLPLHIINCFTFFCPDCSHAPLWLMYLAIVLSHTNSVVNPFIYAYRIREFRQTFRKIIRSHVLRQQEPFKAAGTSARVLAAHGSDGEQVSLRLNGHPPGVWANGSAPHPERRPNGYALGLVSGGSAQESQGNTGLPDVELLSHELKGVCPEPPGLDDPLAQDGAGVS
Adenosine receptor A2a (Rattus norvegicus, UniProt P30543), sequence (P30543 whole entry): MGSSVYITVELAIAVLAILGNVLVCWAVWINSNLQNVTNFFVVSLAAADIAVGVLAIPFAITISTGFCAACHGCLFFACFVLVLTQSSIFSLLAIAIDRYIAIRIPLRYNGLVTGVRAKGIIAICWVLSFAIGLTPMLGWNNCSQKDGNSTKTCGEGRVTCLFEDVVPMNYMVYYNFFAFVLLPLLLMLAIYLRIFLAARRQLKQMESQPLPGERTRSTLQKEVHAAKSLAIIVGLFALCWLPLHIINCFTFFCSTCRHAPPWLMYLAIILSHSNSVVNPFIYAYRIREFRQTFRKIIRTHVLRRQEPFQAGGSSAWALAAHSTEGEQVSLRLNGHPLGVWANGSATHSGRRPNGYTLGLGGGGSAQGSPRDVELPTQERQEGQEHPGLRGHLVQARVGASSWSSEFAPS

`Nc1nc(-c2ccc3c(c2)OCO3)cn2c(=O)n(-c3ccccc3)nc12`: the Ki on Adenosine receptor A1 stood at 13 nM; at Adenosine receptor A2a [1], 7.4 nM; at Adenosine receptor A3 it was 38 nM. Moreover, the IC50 on Adenosine receptor A2b was more than 30000 nM.

Regarding `COc1c(C(C)(C)C)cc(-c2cn3c(=O)n(-c4ccccc4)nc3c(N)n2)cc1C(C)(C)C`, the Ki was 108 nM at Adenosine receptor A1, 142 nM on Adenosine receptor A2a [1] and more than 30000 nM on Adenosine receptor A3. For the same compound, the IC50 at Adenosine receptor A2b is more than 30000 nM.

Take `Nc1ccc(-c2cn3c(=O)n(-c4ccccc4)nc3c(N)n2)cc1`: the Ki on Adenosine receptor A1 is 33.5 nM; at Adenosine receptor A2a [1], 22.9 nM; on Adenosine receptor A3, 254 nM. For the same compound, at Adenosine receptor A2b, the IC50 is more than 30000 nM.

`Nc1nc(-c2cc(O)c(O)c(O)c2)cn2c(=O)n(-c3ccccc3)nc12`: the figures for the Ki on Adenosine receptor A1, on Adenosine receptor A2a [1] and on Adenosine receptor A3 were 176 nM, 94.5 nM and 5570 nM, respectively. The IC50 at Adenosine receptor A2b came out at 17300 nM.

For `COc1cc(-c2cn3c(=O)n(-c4ccccc4)nc3c(N)n2)cc(OC)c1OC`, the Ki at Adenosine receptor A1 turned out to be 55 nM; on Adenosine receptor A2a [1], 3.5 nM; at Adenosine receptor A3 it was 214 nM. The IC50 at Adenosine receptor A2b was more than 30000 nM.

Regarding `Nc1nc(-c2ccc(NC(=O)CCCCC3CCSS3)cc2)cn2c(=O)n(-c3ccccc3)nc12` (configuration not stated), the Ki is 8.4 nM on Adenosine receptor A1, 5 nM at Adenosine receptor A2a [1] and more than 30000 nM on Adenosine receptor A3. On Adenosine receptor A2b, the IC50 is more than 30000 nM.

For the compound `COc1cc(O)ccc1-c1cn2c(=O)n(-c3ccccc3)nc2c(N)n1`, the Ki at Adenosine receptor A1 is 29.7 nM; on Adenosine receptor A2a [1] it was 16.8 nM; on Adenosine receptor A3, 11100 nM. Besides, the IC50 on Adenosine receptor A2b is more than 30000 nM.

On to `Cc1cc(-c2cn3c(=O)n(-c4ccccc4)nc3c(N)n2)cc(C)c1O`, for which the Ki came out at 21.3 nM on Adenosine receptor A1, 2.5 nM on Adenosine receptor A2a [1] and 100 nM at Adenosine receptor A3. The IC50 on Adenosine receptor A2b is more than 30000 nM.

In the case of `Nc1nc(-c2ccc(NC(=O)CCNC(=O)CCCCC3CCSS3)cc2)cn2c(=O)n(-c3ccccc3)nc12` (configuration not stated), the IC50 on Adenosine receptor A2a [2] is 296 nM; at Adenosine receptor A2b, more than 30000 nM. In addition, the half-life in series [3] is not below 4 h; in series [5], 0.683 h. The Ki at Adenosine receptor A1 is 1360 nM; on Adenosine receptor A2a [1], 36.4 nM; at Adenosine receptor A3 it was more than 30000 nM. Moreover, the Activity is on record as 18.3% with Microglia [4] and 38.9% in the series with Microglia [6].

Consider `NC(=O)COc1ccc(-c2cn3c(=O)n(-c4ccccc4)nc3c(N)n2)cc1`, for which the Ki at Adenosine receptor A1 turned out to be 392 nM; on Adenosine receptor A2a [1], 26 nM; at Adenosine receptor A3, 604 nM. Also, at Adenosine receptor A2b, the IC50 was more than 30000 nM.

As for `NCCC(=O)Nc1ccc(-c2cn3c(=O)n(-c4ccccc4)nc3c(N)n2)cc1`, the Ki at Adenosine receptor A1 worked out at 479 nM; on Adenosine receptor A2a [1], 0.59 nM; on Adenosine receptor A3 it was 509 nM. In addition, the IC50 on Adenosine receptor A2b turned out to be 9660 nM.

In the case of `COc1ccc(-c2cn3c(=O)n(-c4ccccc4)nc3c(N)n2)c(OC)c1`, the results for the Ki at Adenosine receptor A1, at Adenosine receptor A2a [1] and at Adenosine receptor A3 were 28 nM, 2.4 nM and 118 nM, respectively. Moreover, at Adenosine receptor A2b, the IC50 is more than 30000 nM.

Regarding `COc1c(C)cc(-c2cn3c(=O)n(-c4ccccc4)nc3c(N)n2)cc1C`, the figures for the Ki on Adenosine receptor A1, on Adenosine receptor A2a [1] and on Adenosine receptor A3 were 4.5 nM, 0.17 nM and 8.6 nM, respectively. On Adenosine receptor A2b, the IC50 was more than 30000 nM.

Take `NCCOc1ccc(-c2cn3c(=O)n(-c4ccccc4)nc3c(N)n2)cc1`: the Ki stood at 289 nM at Adenosine receptor A1, 14.9 nM on Adenosine receptor A2a [1] and 2130 nM at Adenosine receptor A3. In addition, the IC50 on Adenosine receptor A2b was more than 30000 nM.

Turning to `CC(C)(C)c1cc(-c2cn3c(=O)n(-c4ccccc4)nc3c(N)n2)ccc1O`, the IC50 is 179 nM at Adenosine receptor A2a [2] and more than 30000 nM at Adenosine receptor A2b. The values for the half-life in series [3] and in [5] were not below 4 h and 2.03 h, respectively. Also, the figures for the Ki on Adenosine receptor A1, at Adenosine receptor A2a [1] and at Adenosine receptor A3 were more than 30000 nM, 8.5 nM and more than 30000 nM, respectively. For the same compound, the figures for the Activity with Microglia [4] and in the series on Microglia [6] were 28.6% and 46.4%, respectively.

In the case of `COc1ccc(-c2cn3c(=O)n(-c4ccccc4)nc3c(N)n2)cc1OC`, the Ki on Adenosine receptor A1 was determined as 59 nM; on Adenosine receptor A2a [1] it was 5.7 nM; at Adenosine receptor A3, 80.1 nM. The IC50 at Adenosine receptor A2b was more than 30000 nM.

With `Nc1nc(-c2ccc(O)c(O)c2)cn2c(=O)n(-c3ccccc3)nc12`, the Ki on Adenosine receptor A1 was 42.6 nM; at Adenosine receptor A2a [1], 5.2 nM; at Adenosine receptor A3 it was 950 nM. Besides, the IC50 on Adenosine receptor A2b is more than 30000 nM.

With `CC(C)(C)c1cc(C(=O)NCCOc2ccc(-c3cn4c(=O)n(-c5ccccc5)nc4c(N)n3)cc2)cc(C(C)(C)C)c1O`, the Ki was 13700 nM at Adenosine receptor A1, 14800 nM on Adenosine receptor A2a [1] and more than 30000 nM at Adenosine receptor A3. Besides, on Adenosine receptor A2b, the IC50 was more than 30000 nM.

For the compound `C=CC(=O)Nc1ccc(-c2cn3c(=O)n(-c4ccccc4)nc3c(N)n2)cc1`, the results for the Ki on Adenosine receptor A1, on Adenosine receptor A2a [1] and on Adenosine receptor A3 were 263 nM, 1.8 nM and more than 30000 nM, respectively. For the same compound, the IC50 at Adenosine receptor A2b is more than 30000 nM.

Turning to `N#CCOc1ccc(-c2cn3c(=O)n(-c4ccccc4)nc3c(N)n2)cc1`, the IC50 is 157 nM on Adenosine receptor A2a [2] and more than 30000 nM on Adenosine receptor A2b. Also, the half-life in series [3] and in series [5] was not below 4 h each time. In addition, the Ki at Adenosine receptor A2a [7] is 39 nM; at Adenosine receptor A1 it was more than 30000 nM; at Adenosine receptor A2a [1] it was 8.2 nM; on Adenosine receptor A3 it was more than 30000 nM. Besides, the result with Mus musculus was Active. The figures for the Activity with Microglia [4] and with Microglia [6] were 23% and 48.7%, respectively.

The record behind these values is ChEMBL document CHEMBL4321802, “Antioxidant-Conjugated 1,2,4-Triazolo[4,3-a]pyrazin-3-one Derivatives: Highly Potent and Selective Human A2A Adenosine Receptor Antagonists Possessing Protective Efficacy in Neuropathic Pain” (J Med Chem, 2019).
